A selection: hits, their analogues and other compounds. The true share with any hit is near 2.1%.
IMP-1 inh: IMP-1 metallo-beta-lactamase inhibitors, primary screen, biochemical, epi-absorbance readout, Pseudomonas aeruginosa enzyme; 290,000 tested, 0.45% active; purified IMP-1, nitrocefin hydrolysis, epi-absorbance fluorescence; AID 1556, 2009; inhibition, % at 5.6 µM; metallo-beta-lactamase IMP-1 (Pseudomonas aeruginosa);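 active means inhibition above the mean plus 3 SD of all compounds in the same screening run, cut at about 4.5% in these data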;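 further: 0% = IMP-1 with DMSO and 100% = DMSO wells lacking enzyme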
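System: purified IMP-1; amount: IMP-1 0.2 nM before substrate addition; compound: single dose, 5.6 µM; times: 25 °C, 15 min preincubation, 25 min reaction; signal: Epi-absorbance via hydrolysed-nitrocefin quenching of white-plate fluorescence, 480/530 nm, EDTA stop; benchmarks: DMSO with and without IMP-1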
MsrA act: bovine MsrA enzyme activators, primary screen, biochemical, absorbance, HTS. Methionine sulfoxide reductase A (Bos taurus). purified bovine MsrA, absorbance read-out. activation, % at 10.6 µM. 360,000 tested, 0.3% active; in the data active means activation above about 7.5%;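 further: 0% = vehicle and 100% = reference activator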
PKA-R1A act: activators of PKA-R1A holoenzyme, primary screen, biochemical, fluorescence polarization, Cy5-IP20, bovine R1A, mouse PKAc | cAMP-dependent protein kinase type I-alpha regulatory subunit (Bos taurus) + … | PKA-R1A dissociation; scaled: DMSO 0%, 113 µM cGMP 100% | activation, % at 11.4 µM | 340,000 tested, 0.083% active;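 active means percent activation above the mean of all tested compounds plus 3 SD, cut at about 19% in these data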;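 further: higher means more PKAc released from R1A so a rise in polarization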
VIM-2 inhibitor: VIM-2 metallo-beta-lactamase inhibitors, primary screen, biochemical, epi-absorbance readout, Pseudomonas aeruginosa enzyme | inhibition, % at 5.6 µM | 290,000 tested, 0.89% active | purified VIM-2, nitrocefin hydrolysis, epi-absorbance fluorescence;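 active means inhibition above the mean of all tested compounds plus 3 SD, cutoff set per screening run, cut at about 7.5% in these data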;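 further: red hydrolysis product quenches plate fluorescence so inhibitors raise well fluorescence; 0% = enzyme with DMSO and 100% = DMSO without enzyme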
MsrA inh: bovine MsrA enzyme inhibitors, primary screen, biochemical, absorbance, HTS; Methionine sulfoxide reductase A (Bos taurus); purified bovine MsrA, absorbance read-out; inhibition, % at 15.5 µM; 360,000 tested, 0.75% active; AID 651718, 2012;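 further: 0% = vehicle wells with enzyme and 100% = reference inhibitor wells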
PKA-R2B activ: activators of PKA-R2B holoenzyme, primary screen, biochemical, fluorescence polarization, Cy5-IP20, human; cAMP-dependent protein kinase catalytic subunit beta (Homo sapiens) + cAMP-dependent …; PKA-R2B holoenzyme dissociation; R2B truncated from residue 108, S112A mutant; 0% DMSO only, 100% 113 µM cGMP; activation, % at 11.4 µM; 340,000 tested, 0.079% active;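 active means activation above a cutoff set at the mean over all compounds plus 3 SD, cut at about 18% in these data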;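 further: higher means more holoenzyme dissociation and a rise in polarization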
Target sequence (P31323 whole entry, looked up, other chains not shown, the tested form may be a part): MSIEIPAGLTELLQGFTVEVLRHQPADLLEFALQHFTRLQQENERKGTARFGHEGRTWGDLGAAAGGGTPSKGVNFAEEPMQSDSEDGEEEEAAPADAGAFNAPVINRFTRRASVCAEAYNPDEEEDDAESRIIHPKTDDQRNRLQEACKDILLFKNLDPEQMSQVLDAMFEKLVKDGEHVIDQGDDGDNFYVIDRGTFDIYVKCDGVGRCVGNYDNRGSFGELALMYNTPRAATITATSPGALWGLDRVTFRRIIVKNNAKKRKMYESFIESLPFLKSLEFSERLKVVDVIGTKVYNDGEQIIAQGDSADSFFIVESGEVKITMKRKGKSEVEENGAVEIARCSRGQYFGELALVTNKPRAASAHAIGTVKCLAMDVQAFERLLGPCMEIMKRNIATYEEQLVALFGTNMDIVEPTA
MsrA conf: bovine MsrA inhibitors, retest, confirmation, biochemical, absorbance, HTS. shares compounds with MsrA inh. purified bovine MsrA, absorbance read-out. inhibition, % at 15.5 µM. 2,300 tested, 41% active. AID 651822, 2012;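 further: coupled to thioredoxin reductase with NADPH and selenocystamine and DMSO as substrate; 0% = vehicle only and 100% = full effect of reference inhibitor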
The depositor's hits bear a star; / = no result given. Unless noted, no stated cut-off is given here; in the data, active means inhibition above about 4.5%; inactive means the rest.

SMILES	IMP-1 inh	MsrA act	PKA-R1A act	VIM-2 inhibitor	MsrA inh	PKA-R2B activ	MsrA conf
O=C(O)c1ccc(N2C(=O)c3cccc4c(C(=O)O)ccc(c34)C2=O)cc1	1	-4	/	1	5.5*	/	2
CCOc1ccccc1NC(=O)C(OC(=O)c1ccc(O)cc1)c1ccccc1 (stereo unspecified)	-2	-10	-5	-3	-1	-7	/
Cc1ccc(C(=O)N/N=C\c2ccc(Br)o2)o1	-2	-10	-12	-1	6.4*	3	6.7*
O=C(COc1ccccc1)N/N=C/c1sc(=O)n(Cc2cccc(C(=O)O)c2)c1Cl	-2	-3	-2	-2	3	-5	/
CCOc1ccc(N(C)S(=O)(=O)c2cc(-c3cc(C)no3)ccc2C(C)C)cc1	0	-11	6	-1	11*	-8	12*
Oc1ccc(/C=N/Nc2cc(N3CCOCC3)nc(N3CCOCC3)n2)cc1	-4	-15	5	-6	5.8*	-7	5.7*
O=C(O)c1ccc(N/N=C2/CCCc3ccccc32)cc1	-3	-11	3	0	5.8*	6	7.0*
O=C(NC1CC1)c1ccc2sc([C@H]3C[C@H](O)[C@@H](CO)O3)nc2c1	/	-3	/	/	1	/	/
CNC(=O)CSc1nc2nc(C)cc(C)n2n1	-2	-2	-13	1	0	8	/
CCOC(=S)SCc1cn2cccc(C)c2n1	-2	-4	-1	3	0	-8	/
C[C@@H]1COc2cccc(NCCCN3CCOCC3)c2S(=O)(=O)N1	/	/	/	/	0	/	/
COC(=O)c1cccc(CN2C(=O)C(C)Oc3ccc(C)cc32)c1 (stereo unspecified)	/	-7	/	/	2	/	/
C=CCN(CC=C)Cc1cc(=O)oc2ccc3ccccc3c12	/	-2	/	/	1	/	/
O=C1NC(=O)/C(=C/c2ccc(O)cc2)S1	-3	-6	5	-3	4.9*	3	4.6*
CCN(CC)c1ccc(/C=N/NC(=O)Cc2cccs2)c(O)c1	-3	-9	-2	-6	6.2*	0	3
O=c1oc2ccccc2c(NCc2ccccc2)c1[N+](=O)[O-]	0	-6	-1	4	5.8*	-1	5.0*
CCCN(CCC)c1cc(=O)nc2ccccn12	/	/	/	/	0	/	/
Cn1cnnc1SC/C(O)=C(\C#N)c1nc2ccccc2[nH]1	-1	-8	1	0	4.8*	-12	2
COc1ccc(CCNC(=O)C2CCN(S(=O)(=O)c3ccc(-n4cnnn4)cc3)CC2)cc1OC	-5	-2	-7	-4	56*	6	-1
CC(=O)c1cnc(Nc2ccccc2)s1	-3	-2	-4	-2	5	9	/
Nc1ncc(Br)cc1Br	-4	-4	-9	-3	1	-9	/
COc1ccccc1/C=C/C1=NC(=C\C=C/c2ccccc2)/C(=O)O1	0	-6	0	0	6.4*	8	2
CC1=C(C#N)c2nc(N)c(C#N)c(C)c2/C1=C\c1ccc(-c2ccccc2C(=O)O)o1	-2	-5	8	0	1	2	/
O=c1[nH]c(SCc2nc3ccccc3c(=O)n2-c2ccccc2)nc2ccccc12	1	-3	3	2	0	2	/
COCOCCn1cc(CN2CCS(=O)(=O)N(Cc3ccc(-c4ccc(F)cc4)cc3)C(C(C)C)C2=O)nn1 (stereo unspecified)	/	0	7	/	-1	-1	/
SMILES	IMP-1 inh	MsrA act	PKA-R1A act	VIM-2 inhibitor	MsrA inh	PKA-R2B activ	MsrA conf
O=C(Nc1nnc([C@H]2C[C@H](O)[C@@H](CO)O2)s1)Nc1ccccc1C(F)(F)F	/	-5	/	/	0	/	/
COc1ccc(/C=N/Nc2nc(N)cc(Cl)n2)cc1OC	-2	-3	-4	-4	5.8*	-7	3
O=C(O)c1ccc(NC2=C/C(=N/S(=O)(=O)c3ccccc3)c3ccccc3C2=O)cc1	-3	-2	-6	-1	65*	2	63*
O=c1[nH]ncc(N/N=C\c2ccncc2)c1Cl	1	-5	7	0	9.6*	1	6.0*
CC[C@]12C(=O)N(C)C[C@H]([C@@H]3C(=O)N(Cc4ccccc4)C(=O)[C@@H]31)N2C(=O)c1ccccc1	/	-1	-19	/	0	2	/
O=C(NCCS(=O)(=O)NCc1cccs1)c1ccccc1	/	-2	-3	/	0	-5	/
Cc1noc(NS(=O)(=O)c2ccc(NC(=O)c3cnc4n(c3=O)CCS4)cc2)c1C	-2	-5	5	-1	6.9*	1	4.6*
Cc1cc(/C=C(\C#N)c2nnc(N3CCOCC3)n2-c2ccccc2)c(C)n1-c1ccccc1	-1	/	/	-3	/	/	/
O=C(O)CCCNC(=O)CC1S/C(=N/N=C/c2ccccc2O)NC1=O (stereo unspecified)	-4	-7	-2	-3	4.8*	4	4
CC12CCC(C3NC(=S)NN=C31)C2(C)C (stereo unspecified)	/	-3	-4	/	0	3	/
C[C@H]1CN([C@@H](C)CO)C(=O)CCCn2nncc2CO[C@@H]1CN(C)S(=O)(=O)c1cccs1	/	/	/	/	0	/	/
CC(=O)NS(=O)(=O)c1ccc(NC(=O)/C=C/c2ccco2)cc1	-3	-7	12	-6	6.0*	3	7.2*
Cc1cc(N(CCO)CCO)nc(-n2nc(C)cc2C)n1	-8	-3	-2	-1	2	-1	/
Cc1ncsc1C(=O)Nc1nc2c(s1)CC(C)CC2 (stereo unspecified)	-4	-11	7	-4	6.3*	-3	1
COC(=O)c1ccc(S(=O)(=O)N2CCCN(Cc3cccc(Br)c3F)CC2)n1C	-4	-1	-11	-3	15*	-4	11*
CC(=NNC(=O)c1ccc(NS(=O)(=O)c2cccs2)cc1)c1ccc(OCC(N)=O)cc1	/	-4	-6	/	2	5	/
O=C(CN1C(=O)S/C(=C\C=C\c2ccccc2)C1=O)N1CCOCC1	-3	-6	/	-3	-1	/	/
CC1(C(=O)Nc2cccc(OC(F)(F)F)c2)Cc2c(-c3ccc4c(c3)OCO4)ccnc2O1 (stereo unspecified)	/	-8	/	/	-1	/	/
O=C(NCc1ccccc1)c1ccc(=O)oc1	-2	-11	3	-1	7.5*	0	6.2*

Assay outcomes from PubChem BioAssay.
